In ChEMBL document CHEMBL4732161, “Discovery of a novel family of FKBP12 "reshapers" and their use as calcium modulators in skeletal muscle under nitro-oxidative stress” (Eur J Med Chem, 2021):
pIC50: −log10 of the molar value. Calls of active or inactive are those of the source. The calls are words filed in the database; no cut-off is given here.

Assays:
[1] = molecular target: T1, RyR1/FKBP12 (Homo sapiens) (UniProt P21817+P62942); test: Stabilization of FKBP12/RyR1 protein-protein interaction in human 8220 myoblast-derived myotubes assessed as reversal of SIN1-induced intracellular calcium leakage at 150 nM preincubated for 12 hrs followed by SIN1 stimulation and measured after 6 hrs by fura-2 AM dye based fluorescence assay relative to control; details: Myotube, time 18.0 hrs
In short: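 Immortalized human 8220 myoblasts differentiated 9 days into myotubes, pretreated with compounds at 150 nM for 12 h, then stressed with 5 mM SIN1 for 6 h. Loaded with Fura-2AM ([…]) plus 0.02% pluronic acid, 30 min, 37 °C; calcium from 340/380 nm excitation ratio. Six replicates, ≥4 images each; recovery score = (treated − untreated)/(control − untreated) × 100.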

[2] = molecular target: T1, RyR1/FKBP12 (Homo sapiens); test: Stabilization of FKBP12/RyR1 protein-protein interaction in human myotubes assessed as reversal of SIN1-induced reduction in FKBP12/RyR1 co-localization at 150 nM by in situ proximity ligation assay relative to control; parameters: scale not given: the % may be the effect or the level left; details: Myotube
In short: (§1)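 Human myotubes 7–9 days into differentiation, treated at 150 nM, then 5 mM SIN1 for 30 min; PFA-fixed, anti-RyR1 mouse mAb overnight, Duolink orange PLA, MyHC-FITC and DAPI counterstain. Co-localization spots quantified as % of untreated control; 11–15 fields from 3–4 cultures, ≥8 myotubes per field; one-way ANOVA with Dunnett's test.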

[3] = molecular target: T2, Peptidyl-prolyl cis-trans isomerase FKBP1A (Homo sapiens, UniProt P62942); test: Binding affinity to FKBP12 (unknown origin) expressed in HEK293 cells co-expressing FRB assessed as induction of FKBP12-FRB dimerization at […] measured for 15 mins by nano-glo live cell reagent based luminescence assay
T2 sequence (P62942 whole entry): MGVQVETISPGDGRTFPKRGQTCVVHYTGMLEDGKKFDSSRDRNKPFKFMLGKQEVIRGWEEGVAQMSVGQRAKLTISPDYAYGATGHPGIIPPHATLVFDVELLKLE
In short: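 HEK293 cells on poly-D-lysine, transfected with FRB-LgBiT and FKBP-SmBiT vectors (12.5 ng/mL each); assayed 20–24 h later in CO2-independent medium with Nano-Glo Live Cell Reagent at 37 °C. Compound added alone at […]; dimerization luminescence (RLU) followed over time, each addition recorded 15 min.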

[4] = molecular target: T2, Peptidyl-prolyl cis-trans isomerase FKBP1A; test: Binding affinity to FKBP12 (unknown origin) expressed in HEK293 cells co-expressing FRB assessed as inhibition of rapamycin-induced FKBP12-FRB dimerization measured after 25 mins by nano-glo live cell reagent based luminescence assay
[5] = molecular target: T1, RyR1/FKBP12 (Homo sapiens); test: Effect on FKBP12/RyR1 protein-protein interaction in human myotubes by in situ proximity ligation assay; details: Myotube; in short: as §1
[6] = molecular target: T1, RyR1/FKBP12 (Homo sapiens); test: Stabilization of FKBP12/RyR1 protein-protein interaction in human myotubes assessed as reversal of SIN1-induced reduction in FKBP12/RyR1 co-localization by measuring increase in FKBP12/RyR1 co-localization at 150 nM by in situ proximity ligation assay relative to control; format: tissue-based; parameters: scale not given: the % may be the effect or the level left; details: Myotube; in short: as §1

| Activity [1] | Structure (SMILES) | further results |
| --- | --- | --- |
| inactive | O=C(O)Cn1cc(CSc2cccc(Cl)c2)nn1 |  |
| Active | COc1cccc(SCc2cn([C@@H](Cc3ccccc3)C(=O)O)nn2)c1 |  |
| inactive | O=C(O)[C@H](Cc1ccc(O)cc1)n1cc(CSc2cccc(C(F)(F)F)c2)nn1 |  |
| inactive | O=C(O)[C@@H](Cc1ccccc1)n1cc(CSc2cccc(C(F)(F)F)c2)nn1 |  |
| inactive | CC(C)(C)OC(=O)NCCCC[C@@H](C(=O)O)n1cc(CSc2cccc(Cl)c2)nn1 |  |
| < 90% | COc1cccc(SCc2cn(CC(=O)O)nn2)c1 | Activity [2]: 46%; Activity [3]: inactive; pIC50 [4]: 5.48; Activity [5]: inactive |
| < 90% | O=C(O)Cn1cc(CSc2c(F)c(F)cc(F)c2F)nn1 |  |
| < 90% | COc1cccc(SCc2cn(C(C)(C)C(=O)O)nn2)c1 |  |
| Active | COc1cccc(SCc2cn([C@H](CC(C)C)C(=O)O)nn2)c1 |  |
| Active | O=C(O)[C@@H](Cc1ccc(O)cc1)n1cc(CSc2cccc(C(F)(F)F)c2)nn1 |  |
| Active | CCC[C@H](C(=O)O)n1cc(CSc2cccc(OC)c2)nn1 |  |
| < 90% | COc1ccc(SCc2cn(CC(=O)O)nn2)cc1 |  |
| Active | COc1ccc2c(c1)CN(C)CCS2 | Activity [2]: 56%; Activity [6]: 84%; Activity [5]: inactive |
| < 90% | Cc1ccc(SCCc2cn(CC(=O)O)nn2)cc1 |  |
| < 90% | O=C(O)Cn1cc(CSc2ccccc2)nn1 |  |
| Active | COc1cccc(SCc2cn([C@H](Cc3ccccc3)C(=O)O)nn2)c1 |  |
